Measured values published in PubChem BioAssay.
Activity calls are given as the source filed them.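 Rule for the calls, unless noted: active = fluorescence slope after compound addition differing from the mean of all tested samples at 99.7% confidence, mostly higher but some lower; inactive = the rest.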

Tests used:
[1] = inhibitors of TNFa-induced NFkB p65 translocation, primary screen, imaging, HUVEC, MLSMR starter and 10KST1 sets (AID 438;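 active = inhibition above 20% together with a positive visual image hit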;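 note: compound added about 3h40 before a 20 min TNFalpha stimulation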;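 for inhibition: signal is the nuclear over cytoplasmic p65 intensity ratio per well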); conditions: HUVEC TNFa-induced p65 nuclear translocation; cell count: measured here: nuclei count (cytotoxicity indicator), at 2.08 µM; inhibition: at 2 µM, stronger effect = higher value, 0% TNFa-plus-vehicle, 100% no-TNFa wells
[2] = inhibitors of mutant huntingtin aggregation, primary screen, imaging, exon1htt(103Q)mCFP cells, high-content imaging (AID 483;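 active = visual image review flags a hit and inhibition of aggregation exceeds 20%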;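 note: compound exposure lasted 3 days before fixation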;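 for nuclei count: percent of the per-plate median nuclei count of sample wells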); conditions: exon1htt(103Q)mCFP cell line, aggregate imaging, at 2 µM; inhibition of aggregation: stronger effect = higher value; nuclei count: measured here: cell count, toxicity
[3] = inhibitors of E-selectin induction by TNFa, primary screen, imaging, HUVEC, immunofluorescence, MLSMR starter and 10KST1 sets (AID 487;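 active = visually confirmed hit in the image check and inhibition above 20%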;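 for inhibition: signal is fraction of cell area covered by stained E-selectin grains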;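 for nuclei count: 100% = median nuclei count of all wells on the same plate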); conditions: HUVEC TNFalpha-induced E-selectin immunofluorescence imaging, at 2 µM; inhibition: stronger effect = higher value; nuclei count: measured here: cell number, toxicity
[4] = target: Voltage-gated potassium channel subunit beta-2 (Rattus norvegicus) (UniProt P62483); test: KvBeta enzyme negative modulators, primary screen, biochemical, NADPH fluorescence (AID 622;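 active = fluorescence slope higher than the sample average by over 3 SD, cut at about -0.22 in these data, passing the limit was not always enough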;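 note: slope of raw intensity against log time taken from 70 to 1610 s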); conditions: recombinant KvBeta, 4-cyanobenzaldehyde reduction, at 10 µM, stronger effect = higher value
Voltage-gated potassium channel subunit beta-2 (Rattus norvegicus), sequence (P62483 whole entry, looked up): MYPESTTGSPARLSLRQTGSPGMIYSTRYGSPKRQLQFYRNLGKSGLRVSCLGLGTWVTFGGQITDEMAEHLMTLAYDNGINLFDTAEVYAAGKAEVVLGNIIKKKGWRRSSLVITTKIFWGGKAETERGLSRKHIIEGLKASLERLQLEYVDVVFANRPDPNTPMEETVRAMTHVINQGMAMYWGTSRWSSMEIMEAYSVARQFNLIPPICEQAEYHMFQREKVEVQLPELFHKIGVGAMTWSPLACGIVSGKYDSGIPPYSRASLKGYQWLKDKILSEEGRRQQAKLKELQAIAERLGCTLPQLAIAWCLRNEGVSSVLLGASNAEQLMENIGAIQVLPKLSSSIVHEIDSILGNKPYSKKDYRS

[5] = target: Voltage-gated potassium channel subunit beta-2 (Rattus norvegicus) (UniProt P62483); test: KvBeta positive modulators, primary screen, biochemical, NADPH fluorescence (AID 623;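 active = NADPH fluorescence slope more negative than the mean of all samples by about 3 SD, 99.7% confidence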;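 note: fluorescence intensity change per second fitted from 20 to 320 s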); conditions: Recombinant KvBeta, NADPH fluorescence decrease slope, 10 min; at 10 µM; stronger effect = lower value
[6] = target: Muscarinic acetylcholine receptor M4 (Homo sapiens) (UniProt P08173); test: compounds altering M4/GIRK thallium flux, either direction, primary screen, M4 allosteric agonist project, cell-based, HEK293 M4/GIRK, BTC-AM (AID 625); conditions: at 10 µM, actives lie on both sides;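 note: thallium influx through GIRK channels coupled to M4 in HEK293 cells with BTC-AM dye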
Muscarinic acetylcholine receptor M4 (Homo sapiens), sequence (P08173 whole entry, looked up): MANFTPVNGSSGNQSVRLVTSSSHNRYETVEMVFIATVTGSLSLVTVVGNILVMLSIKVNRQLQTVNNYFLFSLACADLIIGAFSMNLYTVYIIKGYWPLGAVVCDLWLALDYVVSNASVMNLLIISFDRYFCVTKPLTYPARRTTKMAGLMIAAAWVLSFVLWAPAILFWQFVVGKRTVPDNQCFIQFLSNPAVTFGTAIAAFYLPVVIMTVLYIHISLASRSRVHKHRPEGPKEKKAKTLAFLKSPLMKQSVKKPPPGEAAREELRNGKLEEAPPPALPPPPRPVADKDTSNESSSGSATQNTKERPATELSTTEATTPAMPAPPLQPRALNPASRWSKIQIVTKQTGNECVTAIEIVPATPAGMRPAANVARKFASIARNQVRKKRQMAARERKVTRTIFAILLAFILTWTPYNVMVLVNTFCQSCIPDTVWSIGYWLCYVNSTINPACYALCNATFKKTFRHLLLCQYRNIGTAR
Outline: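 Material – HEK293 cells with M4 receptor and GIRK channels · Buffer or medium – pH 7.3 thallium assay buffer · Doses – one dose, 10 µM final · Timing – cells overnight at 37 °C, BTC-AM loading 1 h, reads 2 min total · Measured by – kinetic fluorescence with BTC-AM dye · Controls – carbachol and DMSO controls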

[7] = inhibitors of Sendai virus-induced IRF3 signaling, primary screen, TLR/RLR signaling modifier project, cell-based, Sendai virus stimulus, luciferase, 10K MLSCN set (AID 602276;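 active = inhibition at or above 50% at 10 µM; inactive = inhibition below 50%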;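 note: firefly luciferase from ISG56 promoter only with Renilla not read in this screen; 0% = Sendai virus plus DMSO and 100% = medium plus DMSO without virus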); conditions: HEK293 RL24 IRF3 luciferase reporter, at 10 µM, stronger effect = higher value
[8] = inhibitors of poly I:C-induced TLR3 signaling, primary screen, cell-based, poly I:C stimulus, luciferase, 10K MLSCN set (AID 602277;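 active = inhibition of the reporter signal at or above 50%; inactive = inhibition below 50%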); conditions: HEK293-TLR3 RL24 IRF3 luciferase reporter, at 10 µM, stronger effect = higher value

Row | Structure (SMILES) | cell count [1] | inhibition [1] | inhibition of aggregation [2] | nuclei count [2] [%] | inhibition [3] | nuclei count [3] [%] | fluorescence slope [4] | NADPH fluorescence slope [5] | fluorescence slope [6] | inhibition [7] | inhibition [8]
1 | COc1cccc(Oc2ccc(N)cc2)c1 | 716 | -0.6% (inactive) | 20.3% (inactive) | 102 | -54.1% (inactive) | 97.5 | -0.44 (inactive) | -0.000235 (active) | 0.00432 (inactive) | -0.294% (inactive) | -6.53% (inactive)
2 | O=C(c1cccs1)c1cn(CC(=O)N2CCc3ccccc3C2)c2ccccc12 | 785 | -2.9% (inactive) | -15.5% (inactive) | 100 | -137% (inactive) | 123 | -0.519 (inactive) | -3.8e-05 (inactive) | 0.00668 (inactive) | 11.1% (inactive) | 8.88% (inactive)
3 | CCn1c(SCC(=O)Nc2nccs2)nnc1-c1ccncc1 | 331 | -1.4% (inactive) | -8.7% (inactive) | 110 | -20.2% (inactive) | 129 | -0.454 (inactive) | -2.4e-05 (inactive) | 0.00633 (inactive) | 14.8% (inactive) | 21.3% (inactive)
4 | O=C1CCCc2c1cc(C(=O)NCc1ccco1)c(=O)n2-c1ccc(Cl)cc1 | 220 | 0.8% (inactive) | 5.3% (inactive) | 91.5 | 37.1% (inactive) | 80 | -0.52 (inactive) | -5.7e-05 (inactive) | 0.0047 (inactive) | 10.8% (inactive) | 3.62% (inactive)
5 | CC(C)CNC(=O)c1ccccc1NC(=O)CN(c1ccc2c(c1)OCCO2)S(C)(=O)=O | 330 | 6% (inactive) | -12.9% (inactive) | 97.5 | -0.7% (inactive) | 105 | -0.574 (inactive) | 2.6e-05 (inactive) | 0.00389 (inactive) | 0.301% (inactive) | 0.167% (inactive)
6 | O=S(=O)(NCCc1ccccn1)c1cccs1 | 601 | -23% (inactive) | -31.3% (inactive) | 119 | -28.9% (inactive) | 147 | -0.417 (inactive) | -0.000114 (inactive) | 0.00561 (inactive) | 19.1% (inactive) | 34.4% (inactive)
7 | CCOc1ccc2cc(C#N)c(SCC(=O)N3CCCC3)nc2c1 | 451 | -6.5% (inactive) | 3.1% (inactive) | 99.8 | -32% (inactive) | 109 | -0.551 (inactive) | -5.2e-05 (inactive) | 0.00682 (inactive) | -13.8% (inactive) | -15.2% (inactive)
8 | CC(C)Cn1c(=O)c(C(=O)NCc2ccccn2)c(O)c2ccccc21 | 771 | -20.7% (inactive) | -28.1% (inactive) | 104 | -24% (inactive) | 108 | -0.37 (inactive) | -4.4e-05 (inactive) | 0.00508 (inactive) | 10.4% (inactive) | -3.14% (inactive)
9 | CCCn1c(NCc2ccc3c(c2)OCO3)nc2ccccc21 | 650 | -6.8% (inactive) | 2.4% (inactive) | 97.6 | 32% (inactive) | 93.5 | -0.537 (inactive) | -5.7e-05 (inactive) | 0.00348 (inactive) | -9.91% (inactive) | -7.89% (inactive)
10 | CCC(=O)n1nc(-c2ccco2)nc1N | 594 | -0.5% (inactive) | -13.1% (inactive) | 104 | -153% (inactive) | 114 | -0.486 (inactive) | -4.1e-05 (inactive) | 0.00538 (inactive) | 14.3% (inactive) | 15.1% (inactive)
11 | Cc1cnc(C(=O)Nc2ccc(-n3cnnn3)cc2)cn1 | 508 | -16.7% (inactive) | -8.7% (inactive) | 95.2 | 15.8% (inactive) | 95.7 | -0.513 (inactive) | -5.9e-05 (inactive) | 0.00454 (inactive) | 10.3% (inactive) | -4.35% (inactive)
12 | CSc1nnc(-c2cnccn2)n1C | 679 | -15.7% (inactive) | -6.5% (inactive) | 121 | -73.6% (inactive) | 109 | -0.603 (inactive) | -3.8e-06 (inactive) | 0.00641 (inactive) | 22.1% (inactive) | 25.7% (inactive)
13 | Cc1cc(-c2ccccc2)c2nncn2n1 | 304 | 0.9% (inactive) | -3% (inactive) | 108 | 1.4% (inactive) | 107 | -0.492 (inactive) | -1.4e-05 (inactive) | 0.00457 (inactive) | 18.1% (inactive) | 15.3% (inactive)
14 | CCCSC1=C(C#N)C(c2ccccc2OCC)CC(=O)N1 (centres undefined) | 443 | 0.5% (inactive) | 0.2% (inactive) | 111 | 9.8% (inactive) | 95 | -0.454 (inactive) | -2.4e-05 (inactive) | 0.00486 (inactive) | 17.2% (inactive) | 17.7% (inactive)
